# Reference: ChEMBL document CHEMBL1129498, “Azole endothelin antagonists. 2. Structure-activity studies” (J Med Chem, 1996)
# Assays:
# [1] = target: T1, Endothelin receptor type B (Sus scrofa, UniProt P35463); test: Inhibitory activity was evaluated against ET- B Binding to Endothelin B receptor from porcine cerebellar membranes
# T1 sequence (P35463 whole entry): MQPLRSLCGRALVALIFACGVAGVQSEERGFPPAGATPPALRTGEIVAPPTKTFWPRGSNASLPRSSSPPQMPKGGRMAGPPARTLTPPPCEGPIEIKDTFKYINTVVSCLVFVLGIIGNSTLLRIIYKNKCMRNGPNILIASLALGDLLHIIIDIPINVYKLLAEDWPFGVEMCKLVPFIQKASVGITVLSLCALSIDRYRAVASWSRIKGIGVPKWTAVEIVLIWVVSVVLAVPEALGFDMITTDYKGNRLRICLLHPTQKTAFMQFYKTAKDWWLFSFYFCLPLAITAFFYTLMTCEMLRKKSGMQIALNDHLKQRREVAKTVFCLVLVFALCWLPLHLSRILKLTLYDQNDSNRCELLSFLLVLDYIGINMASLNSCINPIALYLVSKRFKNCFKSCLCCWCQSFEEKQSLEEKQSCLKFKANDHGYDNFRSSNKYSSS
# [2] = target: T2, Endothelin-1 receptor (Rattus norvegicus, UniProt P26684); test: Inhibitory activity was evaluated against ET- A Binding to Endothelin A receptor in MMQ cell homogenates; format: cell-free
# T2 sequence (P26684 whole entry): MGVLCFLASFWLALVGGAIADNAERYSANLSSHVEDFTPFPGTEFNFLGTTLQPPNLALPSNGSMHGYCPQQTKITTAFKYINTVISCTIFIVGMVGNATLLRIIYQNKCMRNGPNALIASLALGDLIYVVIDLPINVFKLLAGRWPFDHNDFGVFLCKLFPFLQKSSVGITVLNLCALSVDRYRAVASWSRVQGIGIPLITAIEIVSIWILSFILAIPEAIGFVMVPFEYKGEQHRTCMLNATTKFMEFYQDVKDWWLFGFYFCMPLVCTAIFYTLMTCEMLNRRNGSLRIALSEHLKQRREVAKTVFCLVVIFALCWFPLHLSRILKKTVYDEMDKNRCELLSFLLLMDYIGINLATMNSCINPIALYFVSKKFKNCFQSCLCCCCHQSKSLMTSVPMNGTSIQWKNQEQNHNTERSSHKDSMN
# [3] = test system: MMQ; test: Inhibitory activity was evaluated by measuring the PI hydrolysis in MMQ cell line; format: functional, cell-based, Rattus norvegicus
# Summary of the method: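 MMQ cells (0.4 × 10⁶ cells/mL) labeled 16 h with 10 µCi/mL [³H]myoinositol in RPMI, PBS-washed, then held 60 min in buffer A with protease inhibitors and 10 mM LiCl. Compound pre-incubated 5 min, then 1 nM ET-1 challenge for 30 min at 37 °C, stopped with chloroform-methanol. Total inositol phosphates extracted and taken from the aqueous phase by AG1-X8 anion-exchange batch chromatography.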
IC50 [1],IC50 [2],"IC50 ([3]; Rattus norvegicus, MMQ)",IC50 ([3]; mmq),SMILES
> 100000 nM,9600 nM,–,–,Cc1oc([C@@H](Cc2c[nH]c3ccccc23)NC(=O)[C@H](CC(C)C)NC(=O)N2CCCCCC2)nc1CC(=O)O
> 100000 nM,–,–,–,Cc1c(C(=O)O)nc([C@@H](Cc2c[nH]c3ccccc23)NC(=O)[C@H](CC(C)C)NC(=O)N2CCCCCC2)n1Cc1ccccc1
67000 nM,37 nM,43 nM,–,Cc1[nH]c([C@@H](Cc2cn(C)c3ccccc23)NC(=O)[C@H](CC(C)C)NC(=O)NC2CCCC2)nc1C(=O)O
> 100000 nM,1900 nM,–,–,Cc1oc([C@@H](Cc2c[nH]c3ccccc23)NC(=O)[C@H](CC(C)C)NC(=O)N2CCCCCC2)nc1C(=O)NCC(=O)O
> 100000 nM,–,–,–,Cc1[nH]c([C@@H](Cc2cn(C)c3ccccc23)NC(=O)[C@H](CC(C)C)NC(=O)N2CCCCCC2)nc1C(=O)O
> 100000 nM,–,–,–,CCn1cc(C[C@@H](NC(=O)[C@H](CC(C)C)NC(=O)NC2CCCCC2)c2nc(C(=O)O)c(C)o2)c2ccccc21
> 100000 nM,–,–,–,Cc1oc([C@@H](Cc2c[nH]c3ccccc23)NC(=O)[C@H](CC(C)C)NC(=O)NC2CCCCC2)nc1C(=O)O
> 100000 nM,75 nM,–,–,Cc1[nH]c([C@@H](Cc2c[nH]c3ccccc23)NC(=O)[C@H](CC(C)C)NC(=O)NC2CCCCC2)nc1C(=O)O
> 100000 nM,–,4500 nM,–,Cc1oc([C@@H](Cc2c[nH]c3ccccc23)NC(=O)[C@H](CC(C)C)NC(=O)N2CCCCCC2)nc1C(=O)O
34000 nM,11 nM,4.1 nM,–,Cc1[nH]c([C@@H](Cc2cn(C)c3ccccc23)NC(=O)[C@H](CC(C)C)NC(=O)NC2CCCCC2)nc1C(=O)O
43000 nM,–,–,–,CCOC(=O)c1nc([C@@H](Cc2c[nH]c3ccccc23)NC(=O)[C@H](CC(C)C)NC(=O)N2CCCCCC2)oc1C
> 100000 nM,–,780 nM,–,Cc1[nH]c([C@@H](Cc2c[nH]c3ccccc23)NC(=O)[C@H](CC(C)C)NC(=O)N2CCCCCC2)nc1C(=O)O
> 100000 nM,> 100000 nM,–,–,Cc1[nH]c([C@@H](Cc2c[nH]c3ccccc23)NC(=O)[C@H](CC(C)C)NS(=O)(=O)N2CCCCCC2)nc1C(=O)O
65000 nM,3000 nM,–,–,CNC(=O)c1nc([C@@H](Cc2c[nH]c3ccccc23)NC(=O)[C@H](CC(C)C)NC(=O)N2CCCCCC2)oc1C
55000 nM,730 nM,–,–,CCn1cc(C[C@@H](NC(=O)[C@H](CC(C)C)NC(=O)NC2CCCCC2)c2nc(C(=O)O)c(C)[nH]2)c2ccccc21
75000 nM,400 nM,–,–,Cc1oc([C@@H](Cc2cn(C)c3ccccc23)NC(=O)[C@H](CC(C)C)NC(=O)NC2CCCCCC2)nc1C(=O)O
> 100000 nM,620 nM,–,–,Cc1oc([C@@H](Cc2cn(C)c3ccccc23)NC(=O)[C@H](CC(C)C)NC(=O)N2CCCCCC2)nc1C(=O)O
> 100000 nM,> 100000 nM,–,–,Cc1oc([C@@H](Cc2c[nH]c3ccccc23)NC(=O)[C@H](CC(C)C)NS(=O)(=O)N2CCCCCC2)nc1C(=O)O
99000 nM,300 nM,–,–,Cc1oc([C@@H](Cc2cn(C)c3ccccc23)NC(=O)[C@H](CC(C)C)NC(=O)NC2CCCC2)nc1C(=O)O
> 100000 nM,1000 nM,–,–,CCN(CC)C(=O)N[C@@H](CC(C)C)C(=O)N[C@H](Cc1c[nH]c2ccccc12)c1nc(C(=O)O)c(C)[nH]1
56000 nM,200 nM,–,–,Cc1oc([C@@H](Cc2cn(C)c3ccccc23)NC(=O)[C@H](CC(C)C)NC(=O)NC2(C)CCCCC2)nc1C(=O)O
> 100000 nM,2900 nM,–,–,Cc1oc([C@@H](Cc2c[nH]c3ccccc23)NC(=O)[C@H](CC(C)C)NC(=O)N2CCCCCC2)nc1C(=O)NO
> 100000 nM,220 nM,–,–,Cc1oc([C@@H](Cc2cn(C)c3ccccc23)NC(=O)[C@H](CC(C)C)NC(=O)NC2CCCCC2)nc1C(=O)O
> 100000 nM,3000 nM,–,–,CCN(CC)C(=O)N[C@@H](CC(C)C)C(=O)N[C@H](Cc1c[nH]c2ccccc12)c1nc(C(=O)O)c(C)o1
> 100000 nM,–,–,–,Cc1c(C(=O)O)nc([C@@H](Cc2c[nH]c3ccccc23)NC(=O)[C@H](CC(C)C)NC(=O)N2CCCCCC2)n1C

# Further lines, the compound ahead of its results:
SMILES,IC50 [1],IC50 [2],"IC50 ([3]; Rattus norvegicus, MMQ)",IC50 ([3]; mmq)
Cc1[nH]c([C@@H](Cc2cn(C)c3ccccc23)NC(=O)[C@H](CC(C)C)NC(=O)NC2CCC(O)CC2)nc1C(=O)O (stereo not given in full),> 100000 nM,110 nM,–,–
Cc1oc([C@@H](Cc2cn(C)c3ccccc23)NC(=O)[C@H](CC(C)C)NC(=O)NC2CC3CCC2C3)nc1C(=O)O (stereo in doubt; 15o),67000 nM,800 nM,–,–
Cc1oc([C@@H](Cc2cn(C)c3ccccc23)NC(=O)[C@H](CC(C)C)NC(=O)Nc2ccccc2)nc1C(=O)O,30000 nM,16 nM,53 nM,–
Cc1oc([C@@H](Cc2cn(C)c3ccccc23)NC(=O)[C@H](CC(C)C)NC(=O)NC2CCC(O)CC2)nc1C(=O)O (stereo not given in full),> 100000 nM,2520 nM,–,–
Cc1oc([C@@H](Cc2cn(C)c3ccccc23)NC(=O)[C@H](CC(C)C)NC(=O)NC2CCCCC2C)nc1C(=O)O (stereo not given in full),> 100000 nM,650 nM,–,–
Cc1[nH]c([C@@H](Cc2cn(C)c3ccccc23)NC(=O)[C@H](CC(C)C)NC(=O)NC2CCCCC2C)nc1C(=O)O (stereo not given in full),13000 nM,18 nM,–,–
Cc1oc([C@@H](Cc2cn(C)c3ccccc23)NC(=O)[C@H](CC(C)C)NC(=O)Nc2ccccn2)nc1C(=O)O,66000 nM,74 nM,–,–
Cc1oc([C@@H](Cc2cn(C)c3ccccc23)NC(=O)[C@H](CC(C)C)NC(=O)Nc2ccccc2F)nc1C(=O)O,2400 nM,17 nM,26 nM,–
Cc1[nH]c([C@@H](Cc2cn(C)c3ccccc23)NC(=O)[C@H](CC(C)C)NC(=O)NC2CC3CCC2C3)nc1C(=O)O (stereo in doubt; 14o),8300 nM,29 nM,–,16 nM
Cc1oc([C@@H](Cc2c[nH]c3ccccc23)NC(=O)[C@H](CC(C)C)NC(=O)NCc2ccccc2)nc1C(=O)O,96000 nM,8700 nM,–,–
Cc1oc([C@@H](Cc2cn(C)c3ccccc23)NC(=O)[C@H](CC(C)C)NC(=O)Nc2ccc(F)cc2)nc1C(=O)O,> 100000 nM,1900 nM,–,–
Cc1oc([C@@H](Cc2cn(C)c3ccccc23)NC(=O)[C@H](CC(C)C)NC(=O)n2ccc3ccccc32)nc1C(=O)O,12000 nM,58 nM,–,–
Cc1oc([C@@H](Cc2cn(C)c3ccccc23)NC(=O)[C@H](CC(C)C)NC(=O)Nc2cccc(F)c2)nc1C(=O)O,55000 nM,66 nM,–,–
Cc1[nH]c([C@@H](Cc2cn(C)c3ccccc23)NC(=O)[C@H](CC(C)C)NC(=O)NC2CCCC(C)C2)nc1C(=O)O (stereo not given in full),22000 nM,26 nM,8.6 nM,–
Cc1oc([C@@H](Cc2cn(C)c3ccccc23)NC(=O)[C@H](CC(C)C)NC(=O)NC2CCCc3ccccc32)nc1C(=O)O (stereo not given in full),48000 nM,230 nM,–,–
Cc1[nH]c([C@@H](Cc2cn(C)c3ccccc23)NC(=O)[C@H](CC(C)C)NC(=O)NC2CCC(C)CC2)nc1C(=O)O (stereo not given in full),80000 nM,141 nM,–,–
Cc1oc([C@@H](Cc2cn(C)c3ccccc23)NC(=O)[C@H](CC(C)C)NC(=O)NC2CCCC(C)C2)nc1C(=O)O (stereo not given in full),> 100000 nM,960 nM,–,–
Cc1oc([C@@H](Cc2cn(C)c3ccccc23)NC(=O)[C@H](CC(C)C)NC(=O)N2CCCc3ccccc32)nc1C(=O)O,66000 nM,33 nM,0.9 nM,–
Cc1oc([C@@H](Cc2cn(C)c3ccccc23)NC(=O)[C@H](CC(C)C)NC(=O)NC2CC3CCC2C3)nc1C(=O)O (stereo in doubt; 15p),26000 nM,450 nM,–,–
Cc1oc([C@@H](Cc2cn(C)c3ccccc23)NC(=O)[C@H](CC(C)C)NC(=O)NC23CC4CC(CC(C4)C2)C3)nc1C(=O)O,19000 nM,900 nM,–,–
Cc1[nH]c([C@@H](Cc2c[nH]c3ccccc23)NC(=O)[C@H](CC(C)C)NC(=O)NCc2ccccc2)nc1C(=O)O,> 100000 nM,2100 nM,–,–
Cc1oc([C@@H](Cc2cn(C)c3ccccc23)NC(=O)[C@H](CC(C)C)NC(=O)Nc2c(F)c(F)c(F)c(F)c2F)nc1C(=O)O,> 100000 nM,3550 nM,–,–
Cc1oc([C@@H](Cc2cn(C)c3ccccc23)NC(=O)[C@H](CC(C)C)NC(=O)NC2CCC(C)CC2)nc1C(=O)O (stereo not given in full),> 100000 nM,–,–,–
Cc1oc([C@@H](Cc2cn(C)c3ccccc23)NC(=O)[C@H](CC(C)C)NC(=O)NC2C3CC4CC(C3)CC2C4)nc1C(=O)O (stereo not given in full),26000 nM,440 nM,–,–
COC(=O)C1(NC(=O)N[C@@H](CC(C)C)C(=O)N[C@H](Cc2cn(C)c3ccccc23)c2nc(C(=O)O)c(C)o2)CCCCC1,> 90000 nM,120 nM,–,–
